# Assays:
# [1] = Aqueous solubility of the compound; type: physicochemical
# [2] = Oral bioavailability in rat; type: ADME, organism-based; settings: in vivo
# Blood = experiment: Inhibition of LPS-induced TNFalpha production in human whole blood; type: functional, tissue-based
# [3] = target: 3',5'-cyclic-AMP phosphodiesterase 4B (Homo sapiens, UniProt Q07343); experiment: Inhibition of PDE4B catalytic domain by scintillation proximity assay
# How it was run: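 PDE4B catalytic activity inhibition measured by scintillation proximity assay; pIC50 reported as mean of two determinations.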
# [4] = Half life in cynomolgus monkey; type: ADME, organism-based, Macaca fascicularis; settings: in vivo
# How it was run: (§1)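 Cynomolgus monkey pharmacokinetics after oral dosing as a solution in 10% DMSO, 15% PEG400, 75% water; a second arm used suspension dosing of particle-size-reduced material in 1% methyl cellulose. Values are means of three experiments.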
# [5] = Clearance in cynomolgus monkey plasma; type: ADME, organism-based, Macaca fascicularis; how it was run: as §1
# [6] = Selectivity for PDE4B over PDE6
# [7] = Selectivity for PDE4B over PDE3
# [8] = Selectivity for PDE4B over PDE2
# [9] = Oral bioavailability in cynomolgus monkey; type: ADME, organism-based, Macaca fascicularis; settings: in vivo; how it was run: as §1
# [10] = Selectivity for PDE4B over PDE1
# [11] = Selectivity for PDE4B over PDE7
# [12] = Selectivity for PDE4B over PDE5
# 3',5'-cyclic-AMP phosphodiesterase 4B, sequence (Q07343 whole entry, the tested form may be a part): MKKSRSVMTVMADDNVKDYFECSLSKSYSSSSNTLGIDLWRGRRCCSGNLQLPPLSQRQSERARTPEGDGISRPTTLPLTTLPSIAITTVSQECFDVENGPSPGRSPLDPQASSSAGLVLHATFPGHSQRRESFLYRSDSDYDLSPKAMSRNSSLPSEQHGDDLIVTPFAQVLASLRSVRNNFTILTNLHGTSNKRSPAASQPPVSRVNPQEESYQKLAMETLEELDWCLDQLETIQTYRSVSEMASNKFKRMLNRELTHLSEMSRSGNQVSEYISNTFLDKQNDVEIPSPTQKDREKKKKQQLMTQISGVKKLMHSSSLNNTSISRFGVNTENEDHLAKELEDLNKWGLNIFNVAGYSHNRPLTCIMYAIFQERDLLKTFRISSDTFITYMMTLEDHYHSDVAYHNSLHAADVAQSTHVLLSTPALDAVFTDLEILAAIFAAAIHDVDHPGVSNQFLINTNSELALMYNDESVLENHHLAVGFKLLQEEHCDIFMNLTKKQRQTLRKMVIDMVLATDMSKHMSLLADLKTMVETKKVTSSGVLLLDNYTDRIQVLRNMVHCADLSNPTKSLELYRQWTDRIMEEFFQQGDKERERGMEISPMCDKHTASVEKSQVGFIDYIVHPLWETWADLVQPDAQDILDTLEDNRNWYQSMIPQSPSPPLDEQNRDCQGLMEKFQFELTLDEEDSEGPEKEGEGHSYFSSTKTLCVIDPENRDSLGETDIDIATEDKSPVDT
SMILES,solubility [1] [µg/mL],bioavailability [2] [%],IC50 (Blood) [nM],IC50 [3] [nM],half-life [4] [min],clearance [5] [mL/min/kg],Selectivity ratio [6],Selectivity ratio [7],Selectivity ratio [8],bioavailability [9] [%],Selectivity ratio [10],Selectivity ratio [11],Selectivity ratio [12]
CC(C)(C)S(=O)(=O)c1ccc2c(c1)C(Nc1cncc(F)c1)=C(C(N)=O)NN2,1,57,12.6,0.501,,,,,,,,,
Cc1cc(S(C)(=O)=O)cc2c1NNC(C(N)=O)=C2Nc1cncc(F)c1,37,34,5.01,< 0.501,,,,,,,,,
CS(=O)(=O)c1ccc2c(c1)C(Nc1cncc(Cl)c1)=C(C(N)=O)NN2,7,66,31.6,0.794,,,,,,,,,
CS(=O)(=O)c1cc(F)c2c(c1)C(Nc1cncc(F)c1)=C(C(N)=O)NN2,,,158,0.631,,,,,,,,,
Cc1cc(S(C)(=O)=O)cc2c1NNC(C(N)=O)=C2Nc1cncc(Cl)c1,12,50,1.58,0.0794,,,,,,,,,
Cc1cc(S(C)(=O)=O)cc2c1NNC(C(N)=O)=C2Nc1cccc(C#N)c1,1,17,2.51,< 1,432,1.6,> 100,> 100,> 100,64,> 100,> 100,> 100
CCn1nccc1NC1=C(C(N)=O)NNc2c(C)cc(S(=O)(=O)CC)cc21,,41,10,0.316,,,,,,,,,
Cc1cc(S(C)(=O)=O)cc2c(Nc3cccc(C#N)c3)c(C(N)=O)cnc12,1,,12.6,,48,82,,,,33,,,
Cc1cc(S(C)(=O)=O)cc2c(Nc3cccc(C#N)c3)c(C(N)=O)c(=O)[nH]c12,,,25.1,1,252,5.9,,,,52,,,
